Results on 29 molecules are retold here after ChEMBL document CHEMBL1131423, “N-(2-Benzoylphenyl)-L-tyrosine PPARgamma agonists. 2. Structure-activity relationship and optimization of the phenyl alkyl ether moiety” (J Med Chem, 1998).

Data set [1] is described as follows: Solubility determined by equilibrating an excess of solid material in 500 microL of pH 7.4 phosphate buffer. The note with it: read-out: S. It counts as physicochemical. In outline: (§1)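 Samples are filtered (0.22 µm) and diluted in water/acetonitrile 60:40. The dissolved concentration is measured by reversed-phase HPLC on a phenyl column with 0.05% TFA water/acetonitrile (60:40), 1 mL/min, and UV detection at each compound's maximum. Results are in mg/mL.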

Data set [2] concerns the target T1, Peroxisome proliferator-activated receptor alpha (Homo sapiens, UniProt Q07869).
T1 sequence (Q07869 whole entry): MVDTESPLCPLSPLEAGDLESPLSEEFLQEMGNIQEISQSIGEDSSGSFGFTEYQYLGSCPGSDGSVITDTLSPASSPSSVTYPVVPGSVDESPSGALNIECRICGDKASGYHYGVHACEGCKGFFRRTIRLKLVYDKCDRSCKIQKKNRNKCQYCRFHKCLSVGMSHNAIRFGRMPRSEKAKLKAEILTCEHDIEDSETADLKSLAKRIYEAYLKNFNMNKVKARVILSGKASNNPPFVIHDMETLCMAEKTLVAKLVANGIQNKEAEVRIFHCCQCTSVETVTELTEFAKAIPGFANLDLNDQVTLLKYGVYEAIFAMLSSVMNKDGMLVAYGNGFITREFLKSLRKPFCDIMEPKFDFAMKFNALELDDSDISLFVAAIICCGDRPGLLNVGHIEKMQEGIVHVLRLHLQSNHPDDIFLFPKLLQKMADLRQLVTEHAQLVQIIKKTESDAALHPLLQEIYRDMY
As to the kind of experiment: In vitro transactivation of Peroxisome proliferator activated receptor alpha. Type of data set: functional.

For data set [3], the target named is T1, Peroxisome proliferator-activated receptor alpha. As to the kind of experiment: Tested in vitro for inhibiting the 50% binding of Peroxisome proliferator activated receptor alpha.
Data set [4] in a line: The solubility determined by equilibrating an excess of solid material in 500 microL of pH 7.4 phosphate buffer. It counts as ADME. The note with it: read-out: S. In outline: as §1
Data set [5] in a line: The solubility determined by equilibrating an excess of solid material in 500 microL of simulated gastric fluid. It counts as ADME. To be noted: read-out: S. In outline: as §1
Data set [6] addresses T2, Peroxisome proliferator-activated receptor alpha (Homo sapiens) (UniProt Q07869).
T2 sequence (whole entry): T1 sequence (Q07869 whole entry)
Briefly: Compound was tested in vitro for inhibiting the 50% binding of Peroxisome proliferator activated receptor alpha; IA = 'inactive'.

For data set [7], the target named is T3, Peroxisome proliferator-activated receptor gamma (Homo sapiens) (UniProt P37231).
T3 sequence (whole entry): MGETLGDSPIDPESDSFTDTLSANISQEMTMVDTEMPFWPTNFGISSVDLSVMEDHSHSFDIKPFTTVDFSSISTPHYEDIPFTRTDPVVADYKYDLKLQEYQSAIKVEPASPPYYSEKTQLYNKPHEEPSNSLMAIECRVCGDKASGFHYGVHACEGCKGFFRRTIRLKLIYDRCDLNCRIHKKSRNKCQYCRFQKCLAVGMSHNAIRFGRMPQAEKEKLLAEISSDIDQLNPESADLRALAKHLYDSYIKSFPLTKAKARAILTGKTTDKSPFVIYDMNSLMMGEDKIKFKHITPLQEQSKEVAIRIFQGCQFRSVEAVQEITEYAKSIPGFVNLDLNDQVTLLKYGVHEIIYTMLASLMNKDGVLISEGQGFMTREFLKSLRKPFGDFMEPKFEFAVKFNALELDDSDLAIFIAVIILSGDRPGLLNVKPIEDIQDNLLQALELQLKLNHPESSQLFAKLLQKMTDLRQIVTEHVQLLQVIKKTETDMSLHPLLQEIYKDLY
Briefly: (§2) Compound was tested in vitro for inhibiting the 50% binding of Peroxisome proliferator activated receptor gamma; IA = Inactive. The procedure, abridged: (§3)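 Competitive radioligand binding to PPARγ with [3H]BRL 49653 as the radioligand. […] It is converted to an apparent Ki by Ki = IC50/(1 + [L]/Kd), and results are given as pKi.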

The target in data set [8] is T4, Peroxisome proliferator-activated receptor gamma (Homo sapiens, UniProt P37231).
T4 sequence (P37231 whole entry): T3 sequence (whole entry)
As to the kind of experiment: Inhibition by 50% of in vitro binding to Peroxisome proliferator activated receptor gamma.

Data set [9] addresses T4, Peroxisome proliferator-activated receptor gamma. Briefly: Tested functionally in vitro for inducing 50% of the maximum alkaline phosphate activity (Transactivation) against Peroxisome proliferator activated receptor gamma. It counts as functional.
Data set [10] shares this target. The description is as §2. In outline: as §3
The target in data set [11] is T1, Peroxisome proliferator-activated receptor alpha. As to the kind of experiment: Compound was tested in vitro for inhibiting the 50% binding of Peroxisome proliferator activated receptor alpha. Type of data set: functional.
The target of data set [12] is T4, Peroxisome proliferator-activated receptor gamma. Briefly: Compound was tested functionally in vitro for inducing 50% of the maximum alkaline phosphate activity (Transactivation) against Peroxisome proliferator activated receptor gamma. Type of data set: functional.
Data set [13] concerns the target Peroxisome proliferator-activated receptor gamma (Homo sapiens) (UniProt P37231). Briefly: Compound was tested in vitro for inhibiting the 50% binding of Peroxisome proliferator activated receptor gamma; IA = Inactive.
Data set [14] deals with T3, Peroxisome proliferator-activated receptor gamma (Homo sapiens). As to the kind of experiment: Inhibition of Peroxisome proliferator activated receptor gamma. In outline: as §3

pEC50, pKi: −log10 of the molar value. Values after ≈ are worked out from the molar mass of the structure shown. Active and inactive are the calls of the source. The calls are words filed in the database; no cut-off is given here.

In the case of `Cc1cc(-c2ccccc2)nn1CCOc1ccc(C[C@H](Nc2ccccc2C(=O)c2ccccc2)C(=O)O)cc1`, the solubility thermodynamic in [1] stood at 4 µg/mL (≈ 7.33 µM). In addition, in data set [2], the pEC50 (as a rule, the EC50 on a negative log10 scale, so that one unit is a factor of ten) was 6.18. Further, the pKi – broadly, −log10 of the Ki, conventionally taken in molar units – in data set [3] was 6.76.
On to `Cc1sc(N2CCN(C)CC2)nc1CCOc1ccc(C[C@H](Nc2ccccc2C(=O)c2ccccc2)C(=O)O)cc1`, for which the solubility thermodynamic in [4] was 10 µg/mL (≈ 17.1 µM); in data set [5], > 6000 µg/mL. The same molecule had a negative logarithm of the EC50 (pEC50) in [2] of 5.19. Besides, the negative-log Ki (pKi) in data set [3] is < 5.52.
`Cc1ncsc1CCOc1ccc(C[C@H](Nc2ccccc2C(=O)c2ccccc2)C(=O)O)cc1`: the “Log Ki” value in [6] was “inactive”.
With `CC(C)c1ccc(COc2ccc(C[C@H](Nc3ccccc3C(=O)c3ccccc3)C(=O)O)cc2)cc1`, the “Log Ki” value in [6] was “inactive”.
Regarding `Cc1sc(N2CCOCC2)nc1CCOc1ccc(C[C@H](Nc2ccccc2C(=O)c2ccccc2)C(=O)O)cc1`, the values for the solubility thermodynamic in [4] and in [5] were 180 µg/mL (≈ 315 µM) and 4 µg/mL (≈ 7 µM), respectively. Moreover, the negative-log EC50 (pEC50) in [2] is < 5.00. For the same molecule, the pKi in data set [3] is 5.72.
For the molecule `Cn1cc(-c2ccccc2)nc1CCOc1ccc(C[C@H](Nc2ccccc2C(=O)c2ccccc2)C(=O)O)cc1`, the values for the solubility thermodynamic in data set [4] and in [5] were 4 µg/mL (≈ 7.33 µM) and < 1 µg/mL, respectively. In addition, the negative-log EC50 (pEC50) in data set [2] is < 5.00. For the same molecule, the pKi in data set [3] is 6.86.
As to `Cc1nc(-c2ccccc2)nn1CCOc1ccc(C[C@H](Nc2ccccc2C(=O)c2ccccc2)C(=O)O)cc1`, the solubility thermodynamic was 4 µg/mL (≈ 7.32 µM) in [4] and 1 µg/mL (≈ 1.83 µM) in [5]. Also, in [2], the pEC50 is < 5.00. For the same molecule, the pKi in data set [3] was < 5.52.
With `Cc1ccc(C)c(COc2ccc(C[C@H](Nc3ccccc3C(=O)c3ccccc3)C(=O)O)cc2)c1`, the “Log Ki” value in data set [7] was “inactive”.
As for `COc1ccc(COc2ccc(C[C@H](Nc3ccccc3C(=O)c3ccccc3)C(=O)O)cc2)cc1`, in data set [7], the “Log Ki” value is “inactive”.
Regarding `Cc1sc(-c2ccccc2)nc1CCOc1ccc(C[C@H](Nc2ccccc2C(=O)c2ccccc2)C(=O)O)cc1`, the solubility thermodynamic in data set [4] is 2 µg/mL (≈ 3.55 µM); in data set [5], < 1 µg/mL. Also, the negative-log EC50 (pEC50) in data set [2] is 5.98. In [3], this molecule showed a pKi of 6.90.
In the same order, the values of `COCCNc1nc(CCOc2ccc(C[C@H](Nc3ccccc3C(=O)c3ccccc3)C(=O)O)cc2)c(C)s1` are 210 µg/mL (≈ 375 µM), 210 µg/mL (≈ 375 µM), < 5.00 and 5.73.
Regarding `Cc1sc(N2CCN(S(C)(=O)=O)CC2)nc1CCOc1ccc(C[C@H](Nc2ccccc2C(=O)c2ccccc2)C(=O)O)cc1`, the negative logarithm of the Ki (pKi) in [8] was 8.58; in data set [3] it was 5.60. Moreover, the pEC50 was < 5.00 in [2] and 7.63 in [9].
As for `CN(C)C(=O)c1cccc(COc2ccc(C[C@H](Nc3ccccc3C(=O)c3ccccc3)C(=O)O)cc2)n1`, in data set [7], the “Log Ki” value was “inactive”.
As for `COc1ccccc1C(=O)N1CCC[C@H]1COc1ccc(C[C@H](Nc2ccccc2C(=O)c2ccccc2)C(=O)O)cc1`, the negative logarithm of the Ki (pKi) in [8] is 6.02.
In [10], `O=C(c1ccccc1)c1ccccc1N[C@@H](Cc1ccc(OCC2COCCOCCOCCO2)cc1)C(=O)O` (stereo not given in full) had a negative-log Ki (pKi) of 5.93.
For `Cc1oc(-c2ccccc2)nc1CCOc1ccc(C[C@H](Nc2ccccc2C(=O)c2ccccc2)C(=O)O)cc1` [FARGLITAZAR], the solubility thermodynamic in [4] and in data set [5] was < 1 µg/mL in each case.
As for `COC(COc1ccc(C[C@H](Nc2ccccc2C(=O)c2ccccc2)C(=O)O)cc1)c1ccccc1` (stereo not given in full), the negative-log Ki (pKi) in data set [8] was 6.10.
Regarding `O=C(c1ccccc1)c1ccccc1N[C@@H](Cc1ccc(OCCOc2ccc(SCl)cc2)cc1)C(=O)O`, the negative logarithm of the Ki (pKi) in [11] is 5.85. This molecule had a pEC50 in data set [12] of 6.72.
In the case of `CCOc1ccc(COc2ccc(C[C@H](Nc3ccccc3C(=O)c3ccccc3)C(=O)O)cc2)cc1`, the “Log Ki” value in data set [7] was “inactive”.
Regarding `O=C(c1ccccc1)c1ccccc1N[C@@H](Cc1ccc(OCCOc2ccc(Br)cc2)cc1)C(=O)O`, in [6], the “Log Ki” value was “inactive”.
Regarding `O=C(c1ccccc1)c1ccccc1N[C@@H](Cc1ccc(OCCc2cc(Br)no2)cc1)C(=O)O`, in data set [7], the “Log Ki” value was “inactive”.
With `Cc1cc(C(C)C)ccc1CCOc1ccc(C[C@H](Nc2ccccc2C(=O)c2ccccc2)C(=O)O)cc1`, the “Log Ki” value in data set [13] was “inactive”.
The molecule `O=C(c1ccccc1)c1ccccc1N[C@@H](Cc1ccc(OC2CCN2C(c2ccccc2)c2ccccc2)cc1)C(=O)O` (stereo not given in full) had a pKi in data set [8] of 5.79.
Regarding `COc1cc(COc2ccc(C[C@H](Nc3ccccc3C(=O)c3ccccc3)C(=O)O)cc2)cc(Br)c1OC`, the “Log Ki” value in [14] was “inactive”.
Consider `O=C(c1ccccc1)c1ccccc1N[C@@H](Cc1ccc(OCc2cnc3ccccc3c2)cc1)C(=O)O`, for which the “Log Ki” value in data set [14] was “inactive”.
Take `Cc1ccc[n+]2c1=NC(c1ccccc1)C=2COc1ccc(C[C@H](Nc2ccccc2C(=O)c2ccccc2)C(=O)O)cc1` (stereo not given in full): in [14], the “Log Ki” value is “inactive”.
Take `Cc1sc(N2CCNCC2)nc1CCOc1ccc(C[C@H](Nc2ccccc2C(=O)c2ccccc2)C(=O)O)cc1`: the solubility thermodynamic in data set [4] was 25 µg/mL (≈ 43.8 µM); in data set [5] it was > 10000 µg/mL. The pEC50 in [2] was < 5.00. For the same molecule, the negative logarithm of the Ki (pKi) in [3] is < 5.52.
As to `O=C(c1ccccc1)c1ccccc1N[C@@H](Cc1ccc(OCCc2ccc(Cl)cc2)cc1)C(=O)O`, in data set [6], the “Log Ki” value was “inactive”.
As for `Cc1oc(-c2ccncc2)nc1CCOc1ccc(C[C@H](Nc2ccccc2C(=O)c2ccccc2)C(=O)O)cc1`, the figures for the solubility thermodynamic in data set [4] and in data set [5] were 846 µg/mL (≈ 1540 µM) and 5 µg/mL (≈ 9.13 µM), respectively. Further, in [2], the negative-log EC50 (pEC50) is < 5.00. Moreover, the pKi in [3] was < 5.52.
